The nature of data set [1]: Metabolic stability in rat plasma assessed as parent compound remaining at 10 uM after 120 mins by LC-MS/MS method. The data set is classed as ADME, cell-free. The note with it: read-out: Stability. The gist of the method:
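Rat plasma spiked with test article at 10 μM and incubated at 37 °C, sampled at 0, 30 and 120 min. Acetonitrile containing chlorpropamide internal standard added, then vortexed and centrifuged at 4 °C; supernatant quantified by LC-MS/MS as % remaining. Procaine and diltiazem served as positive controls.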

Data set [2] can be described thus: Protein binding in human plasma at 10 uM after 4 hrs by rapid equilibrium dialysis method. Conditions: read-out: PPB (converted). Type of data set: ADME, cell-free. The method, boiled down:
(§1)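 Rapid equilibrium dialysis of human or rat plasma dosed at 10 μM against PBS pH 7.4, 4 h at 37 °C. Plasma and buffer aliquots were matrix-matched with blank buffer or plasma, precipitated with acetonitrile containing chlorpropamide internal standard, and analysed by LC-MS/MS. Dexamethasone and warfarin served as positive controls.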

The nature of data set [3]: Protein binding in rat plasma at 10 uM after 4 hrs by rapid equilibrium dialysis method. Type of data set: ADME, cell-free. The note with it: read-out: PPB (converted). The gist of the method:
as §1
For orientation: Equilibrium dialysis compares concentrations on both sides of a semipermeable membrane.

Data set [4] can be described thus: Lipophilicity, log P of the compound in neutral form. The data set is classed as physicochemical. Conditions: octanol/water.
A short description of data set [5]: Apparent permeability across apical to basolateral side in human Caco2 cells at 25 uM measured every 15 mins for 60 mins by LC-MS/MS method. The data set is classed as ADME, cell-based. The note with it: Caco-2. The method, boiled down:
(§2)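 Caco-2 cells were seeded at 1×10^6 per 12-well transwell and grown 3 weeks. Test article was 25 μM in HBSS transport buffer (10 mM glucose, 4 mM bicarbonate, 1 mM HEPES, pH 7.4), added to the apical or basolateral side. Incubated 60 min at 37 °C with sampling every 15 min; LC-MS/MS read-out.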
(Caco-2 cells form a polarised layer with tight junctions and transporters.)

Data set [6] can be described thus: Apparent permeability across basolateral to apical side in human Caco2 cells at 25 uM measured every 15 mins for 60 mins by LC-MS/MS method. Type of data set: ADME, cell-based. The note with it: Caco-2. The method, boiled down: as §2
The nature of data set [7]: Efflux ratio of apparent permeability from basolateral to apical side over apical to basolateral side in human Caco2 cells at 25 uM. Type of data set: ADME, cell-based. Conditions: Caco-2.
Data set [8] concerns the target T1, CYP1A2 (Homo sapiens, UniProt P05177).
T1 sequence (P05177 whole entry): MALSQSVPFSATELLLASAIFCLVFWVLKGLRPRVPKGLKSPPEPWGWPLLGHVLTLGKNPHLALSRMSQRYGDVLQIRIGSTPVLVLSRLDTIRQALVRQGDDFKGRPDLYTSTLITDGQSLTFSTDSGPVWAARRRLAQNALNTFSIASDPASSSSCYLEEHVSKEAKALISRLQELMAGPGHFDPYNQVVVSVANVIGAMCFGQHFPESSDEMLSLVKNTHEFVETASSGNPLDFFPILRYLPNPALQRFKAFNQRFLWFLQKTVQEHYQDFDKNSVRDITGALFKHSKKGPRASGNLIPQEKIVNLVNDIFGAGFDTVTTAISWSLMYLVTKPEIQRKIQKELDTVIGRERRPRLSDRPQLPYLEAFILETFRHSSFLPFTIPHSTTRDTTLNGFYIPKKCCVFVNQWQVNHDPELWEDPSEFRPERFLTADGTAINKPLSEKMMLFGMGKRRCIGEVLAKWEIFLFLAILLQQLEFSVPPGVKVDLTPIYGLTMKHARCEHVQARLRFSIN
The data set is described as follows: Inhibition of CYP1A2 in human liver microsomes assessed as remaining activity at 10 uM using phenacetin as substrate preincubated for 5 mins followed by addition of NADPH regenerating system and measured after 15 mins by LC-MS/MS analysis relative to control. The data set is classed as ADME. Conditions: probe phenacetin, read-out: Activity. The method, boiled down: (§3)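 Human liver microsomes (0.25 mg/mL) in 0.1 M phosphate buffer with test article at 0 or 10 μM and substrate cocktail, preincubated 5 min at 37 °C. Cocktail A: phenacetin 50 μM, coumarin 2.5 μM, S-mephenytoin 100 μM, dextromethorphan 5 μM, midazolam 2.5 μM. Cocktail B: bupropion 50 μM, amodiaquine 2.5 μM, tolbutamide 100 μM, chlorzoxazone 50 μM. NADPH system added, then 15 min at 37 °C; acetonitrile quench, LC-MS/MS.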
Background: Liver microsomes are vesicles of endoplasmic reticulum, rich in cytochrome P450 enzymes.

For data set [9], the target named is T2, CYP2A6 (Homo sapiens, UniProt P11509).
T2 sequence (P11509 whole entry): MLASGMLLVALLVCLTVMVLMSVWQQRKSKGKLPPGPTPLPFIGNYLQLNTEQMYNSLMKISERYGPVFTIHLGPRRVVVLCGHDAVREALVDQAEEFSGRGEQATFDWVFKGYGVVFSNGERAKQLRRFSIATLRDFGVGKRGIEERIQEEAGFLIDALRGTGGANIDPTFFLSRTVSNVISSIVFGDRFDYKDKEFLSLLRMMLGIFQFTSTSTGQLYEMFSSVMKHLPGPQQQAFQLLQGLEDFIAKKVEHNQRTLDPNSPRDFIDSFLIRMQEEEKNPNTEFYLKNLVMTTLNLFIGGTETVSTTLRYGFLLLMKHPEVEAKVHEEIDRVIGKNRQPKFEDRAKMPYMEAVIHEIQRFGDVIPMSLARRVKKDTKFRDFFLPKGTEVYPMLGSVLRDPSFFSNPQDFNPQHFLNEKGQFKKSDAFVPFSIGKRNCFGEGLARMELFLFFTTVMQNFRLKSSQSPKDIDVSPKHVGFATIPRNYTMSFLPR
Put plainly: Inhibition of CYP2A6 in human liver microsomes assessed as remaining activity at 10 uM using coumarin as substrate preincubated for 5 mins followed by addition of NADPH regenerating system and measured after 15 mins by LC-MS/MS analysis relative to control. The data set is classed as ADME. The note with it: probe coumarin, read-out: Activity. The gist of the method: as §3

Data set [10] addresses T3, CYP2B6 (Homo sapiens, UniProt P20813).
T3 sequence (P20813 whole entry): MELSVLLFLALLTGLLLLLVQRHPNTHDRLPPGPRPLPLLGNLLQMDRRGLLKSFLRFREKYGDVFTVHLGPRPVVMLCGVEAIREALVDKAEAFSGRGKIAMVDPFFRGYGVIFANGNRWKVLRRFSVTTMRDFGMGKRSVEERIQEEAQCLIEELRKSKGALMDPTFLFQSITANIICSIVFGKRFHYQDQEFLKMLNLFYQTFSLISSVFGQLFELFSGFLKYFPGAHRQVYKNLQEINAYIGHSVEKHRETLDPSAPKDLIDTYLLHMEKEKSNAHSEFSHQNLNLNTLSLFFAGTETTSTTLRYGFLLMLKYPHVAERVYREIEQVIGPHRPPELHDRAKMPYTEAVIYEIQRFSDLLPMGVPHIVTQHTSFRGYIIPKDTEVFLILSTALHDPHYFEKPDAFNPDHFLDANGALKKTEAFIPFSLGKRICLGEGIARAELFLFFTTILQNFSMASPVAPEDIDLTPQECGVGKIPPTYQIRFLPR
The data set is described as follows: Inhibition of CYP2B6 in human liver microsomes assessed as remaining activity at 10 uM using bupropion as substrate preincubated for 5 mins followed by addition of NADPH regenerating system and measured after 15 mins by LC-MS/MS analysis relative to control. The data set is classed as ADME. Conditions: probe bupropion, read-out: Activity. The gist of the method: as §3

Data set [11] concerns the target CYP2E1 (Homo sapiens, UniProt P05181). The data set is described as follows: Inhibition of CYP2E1 in human liver microsomes assessed as remaining activity at 10 uM using chlorzoxazone as substrate preincubated for 5 mins followed by addition of NADPH regenerating system and measured after 15 mins by LC-MS/MS analysis relative to control. Type of data set: ADME. The note with it: probe chlorzoxazone, read-out: Activity. The method, boiled down: as §3

Chain of CYP2E1 (P05181 whole entry): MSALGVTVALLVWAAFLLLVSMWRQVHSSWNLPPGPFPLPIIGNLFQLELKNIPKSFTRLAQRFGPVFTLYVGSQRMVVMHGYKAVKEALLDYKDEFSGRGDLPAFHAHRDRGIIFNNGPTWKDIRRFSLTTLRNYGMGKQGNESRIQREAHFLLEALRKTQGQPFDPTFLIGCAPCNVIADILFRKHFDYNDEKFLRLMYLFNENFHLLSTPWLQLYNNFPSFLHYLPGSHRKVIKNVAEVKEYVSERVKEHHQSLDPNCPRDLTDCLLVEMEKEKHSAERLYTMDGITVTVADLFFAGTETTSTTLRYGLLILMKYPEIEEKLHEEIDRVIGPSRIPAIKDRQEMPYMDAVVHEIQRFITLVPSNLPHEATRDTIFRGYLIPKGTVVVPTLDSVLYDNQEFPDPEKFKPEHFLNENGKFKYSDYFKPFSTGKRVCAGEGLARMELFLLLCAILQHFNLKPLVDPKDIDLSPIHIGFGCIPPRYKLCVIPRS

In general, logP refers to the decadic logarithm of the partition coefficient of the neutral form, usually between octanol and water. The low end stands for a more hydrophilic compound, the high end for a more lipophilic compound. As a reminder, the Papp A→B is the apparent permeability from the apical to the basolateral side of a cell layer. For orientation: Papp B→A means how fast a substance crosses the layer from the basolateral side. One may read the efflux ratio as a quotient of directional permeabilities that is used to spot active efflux. For `CN(c1ncnc2[nH]ccc12)[C@H]1CN(C(=O)CC#N)CC12CC2`, the remaining at 2 h, 10 µM in data set [1] turned out to be 89.6%. Moreover, the fraction unbound at 4 h, 10 µM in [2] was 0.702; in [3], 0.813. In addition, the logP in [4] came to 1.69. Also, the Papp A→B at 1 h, 25 µM in [5] came out at 66 nm/s. Further, in [6], the Papp B→A at 1 h, 25 µM is 185 nm/s. Further, in [7], the efflux ratio at 25 µM was 2.78. Moreover, the activity at 0.25 h, 10 µM in data set [8] was 92.5%; in data set [9] it was 92%; in data set [10], 91.5%; in [11], 50.3%.

As for `CCS(=O)(=O)N1C[C@H](N(C)c2ncnc3[nH]ccc23)C2(CC2)C1`, the remaining at 2 h, 10 µM in data set [1] is greater than 100%. The fraction unbound at 4 h, 10 µM in data set [2] is 0.556; in [3], 0.505. The logP in [4] stood at 2.07. Besides, the Papp A→B at 1 h, 25 µM in [5] came out at 254 nm/s. Besides, the Papp B→A at 1 h, 25 µM in data set [6] came to 256 nm/s. Further, in data set [7], the efflux ratio at 25 µM is 1.01. The activity at 0.25 h, 10 µM in data set [8] is 99.9%; in data set [9], 96.7%; in data set [10], greater than 100%; in [11], 63.9%.

In the case of `CN(c1ncnc2[nH]ccc12)[C@H]1CN(S(=O)(=O)c2cccc(C#N)c2)CC12CC2`, in data set [1], the remaining at 2 h, 10 µM was greater than 100%. For the same compound, the values for the fraction unbound at 4 h, 10 µM in data set [2] and in data set [3] were 0.126 and 0.142, respectively. In data set [4], this compound registered a logP of 3.69. The Papp A→B at 1 h, 25 µM in data set [5] turned out to be 134 nm/s. For the same compound, the basolateral-to-apical permeability (Papp B→A) at 1 h, 25 µM in data set [6] worked out at 157 nm/s. For the same compound, in data set [7], the efflux ratio at 25 µM was determined as 1.17. Besides, the activity at 0.25 h, 10 µM in [8] was found to be 65.7%; in data set [9] it was 87.2%; in data set [10] it was 92%; in data set [11] it was 59.8%.

(Values after ChEMBL document CHEMBL4257478, “Design, synthesis and evaluation of (R)-3-(7-(methyl(7H-pyrrolo[2,3-d]pyrimidin-4-yl)amino)-5-azaspiro[2.4]heptan-5-yl)-3-oxopropanenitrile as a JAK1-selective inhibitor” (Medchemcomm, 2018).)
